The record followed here is ChEMBL document CHEMBL4376862, “Synthesis and evaluation of novel chlorophyll a derivatives as potent photosensitizers for photodynamic therapy” (Eur J Med Chem, 2020).

Molecules are shown by their SMILES. Active and inactive are the calls of the source. No cut-off for these calls is given here.

The nature of series [1]: Induction of ROS generation in DMF solution assessed as slope of the photodegradation rate of DPBF at 2 uM followed by irradiation measured every 10 secs by spectrophotometric analysis. The format is functional.
A short description of series [2]: Octanol/water partition coefficient, logP of compound by shake flask method. The format is physicochemical. In short, it runs like this: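 Shake-flask method: equilibrium concentrations in octanol and water measured by UV-vis absorbance; log P taken as log of octanol/water concentration ratio (mg/L).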
Series [3] in a line: Absorption property of compound in DMSO assessed as strong absorption wavelength at 1 x 10^-3 M by UV-spectra analysis. The format is physicochemical. As to conditions: 1000 µM. Summed up:
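Stocks 1 mM in DMSO; spectra run over […] range (units as printed), 300–800 nm in 1 nm steps, room temperature, quartz cuvettes, UV-vis spectrophotometer.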

Series [4] can be described thus: Absorption property of compound in DMSO assessed as Q band absorption at 1 x 10^-3 mM by UV-spectra analysis. As to conditions: 1 µM.
Series [5] deals with A549. In words: Phototoxicity against human A549 cells assessed as reduction in cell proliferation irradiated with 1 J/cm2 of 650 nanometer laser light preincubated for 24 hrs measured after 48 hrs by MTT assay. The format is functional, cell-based. As to conditions: A549, light or radiation study. Summed up:
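A549 cells seeded 5×10^4 cells/100 µL per well, given […] for 24 h, then 650 nm semiconductor laser at 1 J/cm2 (25 mW/cm2, 40 s); MTT 4 h, absorbance 570 nm; viability vs control; triplicate, mean ± SD.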
(In general: Formazan colour is commonly taken as a measure of viable cells.)

A short description of series [6]: Emission property of a compound in DMSO assessed as red shift at 5 uM on excitation with light at 410 to 415 nm by 3D fluorescence spectra analysis. The format is physicochemical. In short, it runs like this:
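Stock 1 mM in DMSO, measured at […] (so in the source); excitation scanned 350–640 nm, emission 600–750 nm, 1 nm steps, room temperature, quartz cuvettes; 3D fluorescence matrix spectra recorded.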

Series [7] can be described thus: Dark toxicity in human A549 cells assessed as reduction in cell viability incubated under dark for 24 hrs measured after 48 hrs by MTT assay. As to conditions: read-out: TC50. The format is cell-based. Summed up:
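A549 cells seeded at 5×10^4 cells/100 µL per well for 24 h, treated in the dark with […] (so in the source) for 24 h; MTT added 4 h, absorbance 570 nm, 48 h later; viability as OD treated/OD control; triplicate, mean ± SD.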

Series [8] is described as follows: Drug uptake in human A549 cells incubated upto 24 hrs by fluorescence spectrophotometer analysis. The format is ADME, cell-based. As to conditions: a549, 24 h. In short, it runs like this: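 A549 cells (F-12K, 10% FBS, 37 °C, 5% CO2) grown in 24 wells and exposed to photosensitizer for 0.5, 1, 2, 4, 8, 12 or 24 h; cells harvested by digestion, fluorescence read on a spectrophotometer.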

Series [9] can be described thus: Induction of ROS generation in DMF solution assessed as ROS quantum yield at 2 uM followed by irradiation measured every 10 secs by spectrophotometric analysis. The format is functional.
Series [10] in a line: Therapeutic index, ratio of TC50 for human A549 cells under dark to IC50 for human A549 cells irradiated with 1 J/cm2 of 650 nanometer laser light. The format is toxicity, cell-based. The following applies: read-out: TI. In short, it runs like this:
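A549 cells (F-12K, 10% FBS, 37 °C, 5% CO2) seeded 24 h, then exposed to 0–10 photosensitizer for 24 h. Dark arm: MTT 48 h later. Light arm: 650 nm laser, 1 J/cm2 (25 mW/cm2, 40 s), then MTT. A570 viability relative to control, triplicate. Ratio = dark TC50 / irradiated IC50.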

Series [11] deals with A549. Nature of the series: Photodynamic antitumor activity against human A549 cells xenografted in BALB/c nude mouse assessed as decrease in tumor weight at 0.3 mg/kg, iv followed by laser light irradiation at 120 J/cm2 measured after 14 days. The format is functional. Summed up: (§1)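 Male BALB/c nude mice (5–6 weeks, 14–16 g) given 2×10^6 A549 cells s.c. in 0.2 mL PBS; at 6–7 mm tumors randomized into ten groups; drug via tail vein, 650 nm diode laser 120 J/cm2 at 180 mW/cm2 24 h later; caliper volume a×b²/2, followed 14 days.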
In general terms: Xenograft models place foreign cells or tissue in a host animal.

For series [12], the system named is Mus musculus. Nature of the series: Phototoxicity in ICR mouse assessed as change in auricles 0.45 mg/kg, iv in presence of 10 mW/cm2 light irradiation for 10 mins upto 7 days measured after 1day of light irradiation by H and E staining based microscopic analysis. The format is organism-based. The following applies: in vivo.
Series [13] deals with Mus musculus. In words: Phototoxicity in ICR mouse assessed as ear weight at 0.45 mg/kg, iv followed by 10 mW/cm2 light irradiation for 10 mins at 7 days after drug challenge measured after 1 day of light irradiation (13.2 +/- 1.6 mg). The format is organism-based. The following applies: in vivo.
The subject of series [14] is Mus musculus. Nature of the series: Phototoxicity in ICR mouse assessed as ear weight at 0.45 mg/kg, iv followed by 10 mW/cm2 light irradiation for 10 mins at 1 day after drug challenge measured after 1 day of light irradiation (reference value: 12.6 +/- 1.2 mg). The format is organism-based. As to conditions: in vivo.
The subject of series [15] is Cavia porcellus. Nature of the series: Phototoxicity in guinea pig assessed as change in left ear weight 4.5 mg/kg, iv followed by 10 mW/cm2 light irradiation for 10 mins measured after 1 day of light irradiation (reference value: 39.2 +/- 1.8 mg). The format is organism-based. As to conditions: in vivo.
Series [16] has as its system Cavia porcellus. In words: Phototoxicity in guinea pig assessed as change in back skin at 4.5 mg/kg, iv in presence of 10 mW/cm2 light irradiation for 10 mins measured after 1day of light irradiation by H and E staining based microscopic analysis. The format is organism-based. As to conditions: in vivo.
Series [17] relates to A549. In words: Photodynamic antitumor activity against human A549 cells xenografted in BALB/c nude mouse assessed as increase in tumor tissue damage at 0.3 mg/kg, iv incubated for 24 hrs followed by laser light irradiation at 120 J/cm2 measured up to 14 days. The format is functional, organism-based. Summed up:
as §1

Series [18] relates to A549. In words: Photodynamic antitumor activity against human A549 cells xenografted in BALB/c nude mouse assessed as survival time at 0.3 mg/kg, iv incubated for 24 hrs followed by laser light irradiation at 120 J/cm2 measured up to 70 days. The format is functional, organism-based. Summed up: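 Nude mice bearing A549 xenografts, 0.3 mg/kg drug i.v. then 650 nm laser 120 J/cm2 at 180 mW/cm2 after 24 h; survival shown as Kaplan-Meier with log-rank test, n = 5.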

Series [19] concerns Cavia porcellus. Nature of the series: Phototoxicity in guinea pig assessed as change in right ear weight 4.5 mg/kg, iv followed by 10 mW/cm2 light irradiation for 10 mins measured after 1 day of light irradiation (reference value: 40.4 +/- 2.4 mg). The format is organism-based. The following applies: in vivo.
The test system of series [20] is Mus musculus. In words: Phototoxicity in ICR mouse assessed as change in skin of the backs 0.45 mg/kg, iv in presence of 10 mW/cm2 light irradiation for 10 mins upto 7 days measured after 1 day of light irradiation by H and E staining based microscopic analysis. As to conditions: in vivo. The format is organism-based.
In series [21] the test system is Cavia porcellus. Nature of the series: Phototoxicity in guinea pig assessed as change in back skin weight 4.5 mg/kg, iv followed by 10 mW/cm2 light irradiation for 10 mins measured after 1day of light irradiation (reference value: 72.4 +/- 3.1 mg). The format is organism-based. The following applies: in vivo, 24 h.
The test system of series [22] is A549. Nature of the series: Photodynamic antitumor activity against human A549 cells xenografted in BALB/c nude mouse assessed as reduction in tumor volume at 0.3 mg/kg, iv incubated for 24 hrs followed by laser light irradiation at 120 J/cm2 measured up to 14 days. The format is functional, organism-based. Summed up:
as §1

Series [23] relates to Mus musculus. Nature of the series: Phototoxicity in ICR mouse assessed as ear weight at 0.45 mg/kg, iv followed by 10 mW/cm2 light irradiation for 10 mins at 5 days after drug challenge measured after 1 day of light irradiation (reference value: 12.9 +/- 1.4 mg). The following applies: in vivo. The format is organism-based.
The subject of series [24] is Cavia porcellus. Nature of the series: Phototoxicity in guinea pig assessed as change in auricles of left ear at 4.5 mg/kg, iv in presence of 10 mW/cm2 light irradiation for 10 mins measured after 1day of light irradiation by H and E staining based microscopic analysis. The format is organism-based. As to conditions: in vivo.
The test system of series [25] is Mus musculus. In words: Phototoxicity in ICR mouse assessed as change in exposed neck skin 0.45 mg/kg, iv in presence of 10 mW/cm2 light irradiation for 10 mins upto 7 days measured after 1day of light irradiation by H and E staining based microscopic analysis. The following applies: in vivo. The format is organism-based.
For series [26], the system named is Mus musculus. Nature of the series: Phototoxicity in ICR mouse assessed as ear weight at 0.45 mg/kg, iv followed by 10 mW/cm2 light irradiation for 10 mins at 3 days after drug challenge measured after 1 day of light irradiation (reference value: 12.8 +/- 1.5 mg). The format is organism-based. As to conditions: in vivo.

As usually defined, the logP is a log measure of how a compound divides between an organic and an aqueous phase. A high value points to higher lipophilicity. A word on the IC50: it is the concentration needed to halve the response being measured. Regarding `C=Cc1c(C)c2cc3nc(c4c5[nH]c(cc6nc(cc1[nH]2)C(C)=C6CC)c(C)c5C(=O)C4)[C@@H](CCC(=O)NCC(=O)CCC(=O)O)[C@@H]3C`, in [1], the K turned out to be 0.0251 s⁻¹. Besides, the logP in series [2] came out at 2.28. Further, the Activity was 660 to 670 nm in [3], 669 nm in [4], 661 to 669 nm in series [6] and 0.2826 g in series [11]. Besides, the half-inhibitory concentration (IC50) in series [5] is 2010 nM. Further, the CC50 at 24 h in series [7] came out at 3190 nM. Moreover, in series [8], the Drug uptake entry is given as “Active”. Also, in [9], the Ratio was 1.25. The selectivity ratio in series [10] came to 1.59.

As for `CCCCCCOC(C)c1c(C)c2cc3nc(c4c5[nH]c(cc6nc(cc1[nH]2)C(C)=C6CC)c(C)c5C(=O)C4)[C@@H](CCC(=O)O)[C@@H]3C` (stereo partly drawn) [HPPH], the Activity result in [12] was “Non-Toxic”; in series [13], 13.2 mg; in series [14] it was 12.8 mg; in series [15], 42.6 mg; in series [16] it was “Non-Toxic”; in [19], 42.2 mg. In addition, the Activity result in series [20] is “Non-Toxic”; in series [6], 661 to 669 nm; in series [21], 74.1 mg; in series [23], 13.1 mg; in series [24], “Non-Toxic”; in [11], 0.0212 g. In addition, the values for the Activity entry in series [25] and in [26] were “Non-Toxic” and 13.3 mg, respectively. For the same molecule, the K in series [1] was 0.0357 s⁻¹. In addition, the outcome in series [17], in [18] and in series [22] was Active. In series [5], the IC50 amounted to 330 nM. Besides, in series [7], the CC50 at 24 h turned out to be 1950 nM. Moreover, the Ratio in series [9] is 1.78. The selectivity ratio in series [10] is 5.91.
